Test results published in ChEMBL document CHEMBL4390653, “Potential anti-herpes and cytotoxic action of novel semisynthetic digitoxigenin-derivatives” (Eur J Med Chem, 2019).

Columns and labels:
[1] = Cytotoxicity against African green monkey Vero cells assessed as reduction in cell viability after 48 hrs by SRB assay; assay type: cell-based; details: chlorocebus sabaeus
In short: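 Vero cells in MEM with 10% FBS, seeded at 2.5 × 10^4 cells/well. Exposed to a range of concentrations for 48 h at 37 °C, 5% CO2, then sulforhodamine B total-protein staining. CC50 is the concentration reducing viability by 50% versus untreated controls, from nonlinear regression; mean ± SD of three independent experiments.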

Human alphaherpesvirus 2 = test: (§1) Antiviral activity against Herpes simplex virus 2-333 infected in African green monkey Vero cells assessed as inhibition of viral replication after 48 hrs by naphthol blue-black staining-based plaque reduction assay; assay type: functional, organism-based; details: Human alphaherpesvirus 2, 333, Vero
In short: (§2)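 Vero cells in MEM with 10% FBS, 37 °C, 5% CO2. Confluent monolayers (2.5 × 10^5 cells/well) infected with about 100 PFU for 1 h at 37 °C. Non-cytotoxic concentrations were added after infection. Cells were then PBS-washed and overlaid with MEM plus 1.5% carboxymethylcellulose, with or without compound, for 48 h. Fixed, naphthol blue-black stained, plaques counted under a stereomicroscope. IC50 versus untreated controls by nonlinear regression; mean of three independent experiments.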

HCT-8 = test: Cytotoxicity against human HCT8 cells assessed as inhibition of cell viability after 48 hrs by SRB assay; assay type: functional, cell-based; details: HCT-8, 48 h
In short: (§3)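 Cells seeded at 2.5 × 10^4 per well and exposed to a concentration range for 48 h, then SRB total-protein stain. PC3 grown in phenol-red-free DMEM with 1% glutamine; LNCaP in phenol-red-free RPMI 1640 with glutamine and non-essential amino acids. HCT-8 and H460 in RPMI 1640. MRC-5 (plus glutamine and non-essential amino acids) and primary gingival fibroblasts in DMEM. All media had 10% FBS, 37 °C, 5% CO2. Paclitaxel was the reference. IC50 versus untreated controls by nonlinear regression, three independent experiments.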

[2] = as §1, with “Selectivity index, ratio of Cytotoxicity against African green monkey Vero cells assessed as reduction in cell viability after 48 hrs by SRB assay to Antiviral” for “Antiviral”; assay type: toxicity; details: Vero cells infected with HSV-2 333, read-out: Ratio CC50/IC50
In short: (§4)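 Selectivity index = CC50 in Vero cells (SRB, 48 h) divided by plaque-reduction IC50 for the same virus strain.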

LNCaP = test: Cytotoxicity against human LNCAP cells assessed as inhibition of cell viability after 48 hrs by SRB assay; assay type: functional, cell-based; in short: as §3
Human alphaherpesvirus 1 [3] = test: Antiviral activity against acyclovir-resistant Herpes simplex virus 1 29-R infected in African green monkey Vero cells assessed as inhibition of viral replication after 48 hrs by naphthol blue-black staining-based plaque reduction assay; assay type: functional, organism-based; in short: as §2
[4] = (§5) Selectivity index, ratio of Cytotoxicity against African green monkey Vero cells assessed as reduction in cell viability after 48 hrs by SRB assay to Antiviral activity against acyclovir-sensitive Herpes simplex virus 1 KOS infected in African green monkey Vero cells assessed as inhibition of viral replication after 48 hrs by naphthol blue-black staining-based plaque reduction assay; assay type: toxicity; details: Vero cells infected with HSV-1 KOS, read-out: Ratio CC50/IC50; in short: as §4
PC-3 = test: Cytotoxicity against human PC3 cells assessed as inhibition of cell viability after 48 hrs by SRB assay; assay type: functional, cell-based; details: PC-3, 48 h; in short: as §3
A549 = test: Cytotoxicity against human A549 cells assessed as inhibition of cell viability after 48 hrs by SRB assay; assay type: functional, cell-based; details: A549, 48 h
[5] = as §5, with “acyclovir-resistant” for “acyclovir-sensitive”, “29-R” for “KOS”; assay type: toxicity; details: Vero cells infected with HSV-1 29-R, read-out: Ratio CC50/IC50; in short: as §4
Human alphaherpesvirus 1 [6] = test: Antiviral activity against acyclovir-sensitive Herpes simplex virus 1 KOS infected in African green monkey Vero cells assessed as inhibition of viral replication after 48 hrs by naphthol blue-black staining-based plaque reduction assay; assay type: functional, organism-based; details: Human alphaherpesvirus 1, strain KOS; in short: as §2
MRC5 = test: Cytotoxicity against human MRC5 cells assessed as inhibition of cell viability after 48 hrs by SRB assay; assay type: cell-based; details: MRC5, 48 h; in short: as §3
NCI-H460 = test: Cytotoxicity against human H460 cells assessed as inhibition of cell viability after 48 hrs by SRB assay; assay type: functional, cell-based; details: NCI-H460, 48 h; in short: as §3
[7] = Cytotoxicity against human HGF cells assessed as inhibition of cell viability after 48 hrs by SRB assay; assay type: cell-based; in short: as §3
[8] = Inhibition of porcine cortex Na+/K+-ATPase alpha1/2/3 subunit using ATP as substrate preincubated for 30 mins followed by substrate addition and measured after 30 mins by malachite green reagent-based assay; parameters: species or system Sus scrofa
[9] = Human alphaherpesvirus 1, 29-R, Vero, 48 h, read-out: IC50

Compound | CC50 at 48 h [1] | IC50 (Human alphaherpesvirus 2) | IC50 (HCT-8) | selectivity ratio at 48 h [2] | IC50 (LNCaP) | IC50 (Human alphaherpesvirus 1 [3]; [9]) | selectivity ratio at 48 h [4] | IC50 (PC-3) | IC50 (A549) | selectivity ratio at 48 h [5] | IC50 (Human alphaherpesvirus 1 [6]) | IC50 (MRC5) | IC50 (NCI-H460) | IC50 [7] | IC50 [8] | IC50 (Human alphaherpesvirus 1 [3]; vero)
C[C@]12CC[C@H](n3cc(CO[C@@H]4O[C@H](CO)[C@@H](O)[C@H](O)[C@H]4O)nn3)C[C@H]1CC[C@@H]1[C@@H]2CC[C@]2(C)[C@@H](C3=CC(=O)OC3)CC[C@]12O | > 300 µM | 2.14 µM | 3.7 µM | > 140 | 4.69 µM | 2.71 µM | > 108 | 2.35 µM | 2.03 µM | > 111 | 2.79 µM | – | – | – | – | –
CC(=O)O[C@H]1C(=O)[C@@]2(C)[C@H]([C@H](OC(=O)c3ccccc3)[C@]3(O)C[C@H](OC(=O)[C@H](O)[C@@H](NC(=O)c4ccccc4)c4ccccc4)C(C)=C1C3(C)C)[C@]1(OC(C)=O)CO[C@@H]1C[C@@H]2O [PACLITAXEL] | – | – | 0.17 µM | – | 21 µM | – | – | 0.67 µM | 0.11 µM | – | – | > 200 µM | 0.08 µM | > 200 µM | – | –
C[C@]12CC[C@H](NC(=O)CNc3ccc(C#N)cc3)C[C@H]1CC[C@@H]1[C@@H]2CC[C@]2(C)[C@@H](C3=CC(=O)OC3)CC[C@]12O | > 300 µM | 1 µM | 1.25 µM | > 300 | 2.08 µM | 0.42 µM | > 500 | 0.91 µM | 0.54 µM | > 714 | 0.6 µM | 1.06 µM | 0.25 µM | 2.09 µM | 4.16 µM | –
C[C@]12CC[C@H](NC(=O)CBr)C[C@H]1CC[C@@H]1[C@@H]2CC[C@]2(C)[C@@H](C3=CC(=O)OC3)CC[C@]12O | 36.1 µM | – | 1.74 µM | – | 3.42 µM | – | – | 1.7 µM | 1.4 µM | – | – | – | – | – | – | –
Nc1nc2c(ncn2COCCO)c(=O)[nH]1 [ACYCLOVIR] | > 2000 µM | 3.23 µM | – | > 619 | – | – | > 1450 | – | – | – | 1.38 µM | – | – | – | – | Not Active
C[C@]12CC[C@H](NC(=O)CCl)C[C@H]1CC[C@@H]1[C@@H]2CC[C@]2(C)[C@@H](C3=CC(=O)OC3)CC[C@]12O | 84 µM | 1.37 µM | 1.45 µM | 61.3 | 1.96 µM | 0.34 µM | 122 | 1.92 µM | 1.17 µM | 247 | 0.69 µM | – | – | – | – | –
CC(=O)OC[C@H]1O[C@@H](OCc2cn([C@H]3CC[C@@]4(C)[C@H](CC[C@@H]5[C@@H]4CC[C@]4(C)[C@@H](C6=CC(=O)OC6)CC[C@]54O)C3)nn2)[C@H](OC(C)=O)[C@@H](OC(C)=O)[C@@H]1OC(C)=O | 286 µM | 3.8 µM | 3.57 µM | 75.1 | 7.32 µM | 2.11 µM | 45.5 | 7.05 µM | 3.74 µM | 135 | 6.27 µM | – | – | – | – | –
